Tb MetRS inh = Trypanosoma brucei MetRS inhibition | purified T. brucei MetRS, ATP depletion, Kinase-Glo luminescence | inhibition, % at 11.9 µM | 0.4% of 360,000 active | AID 624268;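 active = inhibition above a per-plate cutoff of the control wells' mean inhibition plus 3 SD, cut at about 5.5% in these data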
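System: purified T. brucei MetRS enzyme / Detection: Kinase-Glo luciferase luminescence reporting remaining unconsumed ATP / Medium: HEPES buffer with MgCl2, KCl, DTT, spermine, BSA, pyrophosphatase / Replication: singlicate, one well per compound / Evaluation: percent inhibition relative to median high and low control wells / Schedule: 2 h aminoacylation at 25 °C after 15 min preincubation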
SKN-1 inh = inhibitors of C. elegans SKN-1. C. elegans VP596 Pgst-4::GFP/RFP ratio, acrylamide-induced, 24 h. inhibition, % at 21.8 µM. 0.49% of 360,000 active;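 active = interference check ratio from 0.5 to 1.5 plus GFP to RFP signal ratio inhibition reaching or exceeding a fixed threshold, cut at about 30% in these data, passing the limit was not always enough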
MT1-MMP act inh = MT1-MMP (human) activation inhibition | P50281 | HT1080 RFP-PRO-GFP cells, GFP/RFP ratio fluorescence, overnight; percent of plate control window, DMSO zero | GFP/RFP ratio change, % at 20 µM | 0.061% of 360,000 active | AID 651647;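 active = GFP/RFP ratio change of at least 30% with cell ATP level not reduced by more than half and red fluorescence within 50% of control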
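Assay system: HT1080 cells carrying an RFP-PRO-GFP reporter | Dosing: Single dose of 20 µM compound, 1% DMSO final | Incubation: Cells overnight before dosing, compound overnight, 37 °C, 5% CO2 | Evaluation: GFP/RFP fluorescence ratio | Control set: DMSO and RFP-L50D-GFP cell wells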
Arr AP2 block = inhibitors of human beta-arrestin and AP2 interaction; FITC-arrestin peptide / GST-AP2 beads, flow cytometry; AP2 beta2 appendage carries R879A mutation; inhibition, % at 10 µM; 0.31% of 340,000 active; AID 504490;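 active = inhibition above a set limit, near 3 SD of compounds lacking own fluorescence, cut at about 54% in these data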
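test system = AP2 appendage R879A on GSH beads | buffer or medium = PBS plus Tween 20 (0.05%) and BSA (0.1%) | incubation = 12 min plus 1 h, RT | detection = bead flow cytometry, FITC channel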
Rin1 Abl inh = human Rin1-Abl interaction inhibition; TR-FRET Rin1/Abl binding, biochemical; inhibition, % at 7.35 µM; 0.4% of 360,000 active; AID 588664; in the data active = inhibition above about 5%, passing the limit was not always enough
MT1-MMP conf = MT1-MMP (human) activation inhibition, single-concentration validation; HT1080 RFP-PRO-GFP cells, GFP and RFP fluorescence ratio, overnight; inhibition, % at 20 µM; shares compounds with MT1-MMP act inh; 10% of 200 active; AID 652235;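 active = inhibition of at least 50% in the primary cell screen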
Each line names hits and unclear results; the compound was inactive in the other large screens (follow-up assays come after a bar, where shown). Only some compounds are listed: those with a hit (about 1.6% of all), similar ones and a draw of the others.

Cc1cc(O)c(/C=N/OCc2ccc(Cl)cc2Cl)c(=O)o1	none
CCCCc1ccc(S(=O)(=O)NC(=O)C2(C)CCN2C(=O)CC2CC2)cc1 (stereo not given)	none (no result: Arr AP2 block)
O=C(c1[nH]c(C(F)(F)F)nc1-c1ccccc1)N1CCN(C(=O)C2CCCO2)CC1 (stereo not given)	none (no result: Arr AP2 block)
CCCCOc1cccc(-c2cc(C(=O)NNC(=S)NCC)c3ccccc3n2)c1	MT1-MMP act inh 38.7 | MT1-MMP conf inactive
Cc1cc2cc(CNC(=O)Cc3ccc([N+](=O)[O-])cc3)ccc2n1C	SKN-1 inh 39.3, MT1-MMP act inh 41.6 | MT1-MMP conf inactive
O=C1/C(=C/c2ccc(O)cc2)CCc2ccc([N+](=O)[O-])cc21	none
CC/C(=N\Nc1ccc([N+](=O)[O-])cc1[N+](=O)[O-])c1ccc(O)cc1	MT1-MMP act inh 35.3 | MT1-MMP conf inactive
COc1cccc(CN2CCN(Cc3cc4ccccc4o3)CC2CCO)c1 (stereo not given)	none
CC1CCC(C(C)C)C(NC(=O)c2ccncc2)C1 (stereo not given)	none (no result: Arr AP2 block)
Cc1cc(=O)n2[nH]c(-c3ccc(C(C)(C)C)cc3)cc2n1	MT1-MMP act inh 34.4 | MT1-MMP conf inactive
COc1ccc(Nc2nc(NN)nc(C)c2[N+](=O)[O-])cc1	none
CCc1cc2c(NCc3ccco3)ncnc2s1	MT1-MMP act inh 34.0 | MT1-MMP conf inactive
COc1cccc(NC(=O)COC(=O)C2CCCCC2)c1	none (no result: MT1-MMP act inh)
CN(C)CCN1CCN(C2CN(Cc3cn(Cc4ccccc4)nn3)S(=O)(=O)C2)CC1 (stereo not given)	none (no result: Arr AP2 block, Rin1 Abl inh)
O=C1c2cccc(Cl)c2C(=O)c2c1cccc2N1CCCC1	MT1-MMP act inh 46.1 | MT1-MMP conf inactive
CC(C)(C)c1ccc(C(=O)NC(=S)N2CCCCCC2)cc1	none
CCN1/C(=C2/SC(=S)N(C)C2=O)C=Cc2cc(C)ccc21	MT1-MMP act inh 31.2 | MT1-MMP conf inactive
FCCCOc1ccc(-c2nccc(-c3ccc(F)cc3)n2)cc1	none
COc1ccc(Nc2nc(-c3c[nH]c4ccccc34)cs2)cc1	MT1-MMP act inh 33.4 | MT1-MMP conf inactive
COc1ccc(CNC(=O)C(C)OC(=O)c2cccc(N(C)C)c2)cc1 (stereo not given)	none
COc1cc(OC)cc(C(=O)Nc2ccc(-c3nc4ccccc4o3)cc2)c1	MT1-MMP act inh 30.5 | MT1-MMP conf inactive
O=C(O)Cn1ccc2cc(S(=O)(=O)N3CCCCC3)ccc21	none (no result: Arr AP2 block)
Cc1cc(=O)oc2c(C)c(OCC(=O)N3CCN(c4ccccc4)CC3)ccc12	none
CCc1ccccc1CC1CN(Cc2ccccc2)Cc2ccccc2N1c1ccc(OC)cc1 (stereo not given)	none (no result: Arr AP2 block, Rin1 Abl inh)
COc1ccc(C(CNC(=O)c2c(C)nn(Cc3ccc(C)cc3)c2Cl)N2CCOCC2)cc1 (stereo not given)	MT1-MMP act inh 32.0 | MT1-MMP conf inactive
C[N+]1=C(/C=C/Nc2ccccc2Cl)C(C)(C)c2ccccc21	MT1-MMP act inh 51.6 | MT1-MMP conf inactive
CCCc1ccc(C#N)c(SC2CC(=O)N(c3ccc(OC)cc3)C2=O)n1 (stereo not given)	MT1-MMP act inh 32.0 | MT1-MMP conf inactive
CCN1/C(=C\C=C2\C(=O)N(c3ccccc3)C(=S)N2C)Sc2ccccc21	MT1-MMP act inh 38.7 | MT1-MMP conf inactive
CC(=O)Nc1ccc(NC(=O)C(C)OC(=O)/C(C#N)=C/c2ccc(N(C)C)cc2)cc1 (stereo not given)	none
O=C(O)CSCc1cn2cc(Cl)ccc2n1	none
Cc1cccc(CSc2nc3[nH]ncc3c(=O)[nH]2)c1	MT1-MMP act inh 34.7 | MT1-MMP conf inactive
CC1CC(C)CN(C(=O)c2ccc3c(c2NCCO)C(=O)c2ccccc2C3=O)C1 (stereo not given)	SKN-1 inh 36.4, MT1-MMP act inh 60.0 | MT1-MMP conf inactive
N/C(=N\OC(=O)c1ccco1)c1ccccc1	none
